For assay [1], the target named is T1, Muscarinic acetylcholine receptor M1 (Homo sapiens, UniProt P11229).
T1 sequence (P11229 whole entry): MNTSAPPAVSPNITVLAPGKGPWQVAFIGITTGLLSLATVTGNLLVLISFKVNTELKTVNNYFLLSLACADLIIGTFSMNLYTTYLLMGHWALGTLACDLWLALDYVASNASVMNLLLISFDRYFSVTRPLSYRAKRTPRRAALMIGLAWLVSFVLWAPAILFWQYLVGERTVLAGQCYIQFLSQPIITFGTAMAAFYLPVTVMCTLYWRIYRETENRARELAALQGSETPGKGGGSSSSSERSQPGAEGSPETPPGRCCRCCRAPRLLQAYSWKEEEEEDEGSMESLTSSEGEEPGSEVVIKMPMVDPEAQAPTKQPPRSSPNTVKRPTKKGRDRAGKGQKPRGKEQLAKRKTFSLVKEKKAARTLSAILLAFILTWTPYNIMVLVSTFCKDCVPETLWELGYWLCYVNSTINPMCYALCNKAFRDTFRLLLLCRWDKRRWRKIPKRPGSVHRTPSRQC
The assay is described as follows: Displacement of [3H]NMS from human muscarinic M1 receptor expressed in CHO cells by liquid scintillation counter. The class given is cell-based.

Assay [2] deals with T2, Muscarinic acetylcholine receptor M2 (Homo sapiens, UniProt P08172).
T2 sequence (P08172 whole entry): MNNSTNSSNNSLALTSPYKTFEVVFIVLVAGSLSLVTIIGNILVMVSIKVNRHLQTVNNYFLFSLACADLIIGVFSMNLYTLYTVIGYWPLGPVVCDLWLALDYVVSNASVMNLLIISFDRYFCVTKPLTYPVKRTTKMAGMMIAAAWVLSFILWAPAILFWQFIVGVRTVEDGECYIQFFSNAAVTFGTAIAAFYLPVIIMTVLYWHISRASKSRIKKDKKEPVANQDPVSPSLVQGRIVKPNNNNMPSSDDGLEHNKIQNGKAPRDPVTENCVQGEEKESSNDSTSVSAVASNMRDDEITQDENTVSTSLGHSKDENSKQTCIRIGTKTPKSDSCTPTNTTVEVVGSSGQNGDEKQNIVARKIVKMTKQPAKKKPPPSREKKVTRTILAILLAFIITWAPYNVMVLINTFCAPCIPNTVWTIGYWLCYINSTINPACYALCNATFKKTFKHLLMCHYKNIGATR
The assay can be described thus: Displacement of [3H]NMS from human muscarinic M2 receptor expressed in CHO cells by liquid scintillation counter. The class given is cell-based. The method in brief:
(§1)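 Membrane protein was 70 µg/mL for hm2, 50 µg/mL for hm4 and 25 µg/mL for hm5. Incubation was 120 min at room temperature in 25 mM sodium phosphate with 5 mM MgCl2, pH 7.4. GF/C filtration and scintillation counting followed; duplicates.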

The target in assay [3] is Muscarinic acetylcholine receptor M3 (Homo sapiens, UniProt P20309). The assay can be described thus: Displacement of [3H]NMS from human muscarinic M3 receptor expressed in CHO cells by liquid scintillation counter. The format is cell-based.
Chain of Muscarinic acetylcholine receptor M3 (P20309 whole entry): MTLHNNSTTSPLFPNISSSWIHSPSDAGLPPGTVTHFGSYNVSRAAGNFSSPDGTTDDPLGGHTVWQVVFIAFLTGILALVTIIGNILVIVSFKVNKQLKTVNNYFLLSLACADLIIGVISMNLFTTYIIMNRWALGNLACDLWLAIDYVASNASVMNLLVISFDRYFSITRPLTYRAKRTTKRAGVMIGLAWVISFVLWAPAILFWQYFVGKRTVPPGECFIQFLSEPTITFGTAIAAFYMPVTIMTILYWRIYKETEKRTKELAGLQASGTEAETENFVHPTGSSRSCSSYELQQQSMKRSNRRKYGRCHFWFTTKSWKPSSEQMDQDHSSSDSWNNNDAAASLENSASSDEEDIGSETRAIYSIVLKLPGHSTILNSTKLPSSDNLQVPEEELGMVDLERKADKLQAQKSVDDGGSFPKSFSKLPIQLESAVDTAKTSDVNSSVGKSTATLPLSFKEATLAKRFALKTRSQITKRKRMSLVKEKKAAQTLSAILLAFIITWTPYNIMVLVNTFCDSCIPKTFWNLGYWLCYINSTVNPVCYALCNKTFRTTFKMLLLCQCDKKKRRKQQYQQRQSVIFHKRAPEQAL
In assay [4] the target is T3, Muscarinic acetylcholine receptor M4 (Homo sapiens, UniProt P08173).
T3 sequence (P08173 whole entry): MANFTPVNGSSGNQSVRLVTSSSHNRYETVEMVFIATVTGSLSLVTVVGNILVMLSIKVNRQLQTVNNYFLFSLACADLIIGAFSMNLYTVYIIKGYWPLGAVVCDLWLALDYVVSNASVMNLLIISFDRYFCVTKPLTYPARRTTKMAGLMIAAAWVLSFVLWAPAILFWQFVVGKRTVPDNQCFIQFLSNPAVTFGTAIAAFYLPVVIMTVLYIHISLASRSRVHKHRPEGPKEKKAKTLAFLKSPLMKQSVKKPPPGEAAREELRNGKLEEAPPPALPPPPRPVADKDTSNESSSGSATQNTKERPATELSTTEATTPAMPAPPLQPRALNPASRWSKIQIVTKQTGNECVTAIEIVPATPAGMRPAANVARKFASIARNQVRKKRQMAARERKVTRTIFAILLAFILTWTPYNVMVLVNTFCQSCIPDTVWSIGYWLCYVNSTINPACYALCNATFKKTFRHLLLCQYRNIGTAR
The assay is described as follows: Displacement of [3H]NMS from human muscarinic M4 receptor expressed in CHO cells by liquid scintillation counter. The format is cell-based. In outline:
as §1

Assay [5] addresses T4, Muscarinic acetylcholine receptor M5 (Homo sapiens, UniProt P08912).
T4 sequence (P08912 whole entry): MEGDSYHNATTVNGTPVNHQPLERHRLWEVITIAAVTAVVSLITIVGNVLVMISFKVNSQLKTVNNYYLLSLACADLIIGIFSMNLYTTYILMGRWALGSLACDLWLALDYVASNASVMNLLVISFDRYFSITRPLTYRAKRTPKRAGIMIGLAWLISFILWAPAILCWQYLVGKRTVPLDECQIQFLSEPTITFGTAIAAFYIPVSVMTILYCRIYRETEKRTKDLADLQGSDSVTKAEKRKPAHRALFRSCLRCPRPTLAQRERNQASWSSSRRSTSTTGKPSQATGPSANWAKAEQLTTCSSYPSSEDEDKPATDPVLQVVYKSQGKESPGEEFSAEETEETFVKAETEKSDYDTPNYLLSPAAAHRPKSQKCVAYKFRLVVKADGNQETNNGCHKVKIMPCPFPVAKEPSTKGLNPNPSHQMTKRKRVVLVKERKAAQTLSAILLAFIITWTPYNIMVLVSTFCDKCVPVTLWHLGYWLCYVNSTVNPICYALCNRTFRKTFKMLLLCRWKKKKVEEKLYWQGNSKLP
The assay can be described thus: Displacement of [3H]NMS from human muscarinic M5 receptor expressed in CHO cells by liquid scintillation counter. The format is cell-based. The method in brief:
as §1

Assay [6] is described as follows: Antagonist activity at muscarinic M1/M4 receptor in guinea pig lung assessed as effect on tissue contraction. The class given is functional, Cavia porcellus.
Assay [7] is filed under the species Oryctolagus cuniculus. The assay is described as follows: Intrinsic activity at muscarinic M1/M4 receptor in New Zealanda white rabbit vas deferens assessed as effect on isometric tissue contraction relative to control. The class given is tissue-based. In outline:
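Vas deferens in solution with 10^-6 M yohimbine and 10^-8 M tripitramine at 30 °C, field-stimulated (0.1 ms, 2 Hz, 10-15 V). Contractions recorded isometrically after 1 h equilibration. A cumulative McN-A-343 reference curve was built, then cumulative curves to the test agonist. Responses are expressed as % of the control curve's maximum. Parallel reference-only tissues served as sensitivity checks.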

The species named for assay [8] is Cavia porcellus. The assay can be described thus: Intrinsic activity at muscarinic M2 receptor in guinea pig atrium assessed as effect on inotropic activity relative to control. The format is tissue-based. The conditions noted are these: Cardiac atrium. In outline:
(§2)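 Left atria in PSS at 30 °C, paced via platinum electrodes (1 ms, 1 Hz, 5-10 V). Inotropic force recorded isometrically after 2 h equilibration. A cumulative APE reference curve was obtained, then cumulative agonist curves. Responses are expressed as % of the control maximal response.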

Assay [9] is described as follows: Agonist activity at muscarinic M2 receptor in guinea pig atrium assessed as effect on inotropic activity. The format is functional, Cavia porcellus, Cardiac atrium. In outline: as §2
For assay [10], the species on record is Cavia porcellus. The assay can be described thus: Intrinsic activity at muscarinic M3 receptor in guinea pig ileum assessed as effect on tissue tension changes relative to control. The format is tissue-based. In outline:
(§3)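 Ileum tension changes recorded isotonically after 30 min equilibration. APE curves were run at 30 min intervals; the first was discarded and the second was taken as control. Cumulative agonist curves followed, with responses expressed as % of the control maximum. Parallel reference-only tissues served as sensitivity checks.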

The nature of assay [11]: Agonist activity at muscarinic M3 receptor in guinea pig ileum assessed as effect on tissue tension changes. The format is functional, Cavia porcellus. In outline: as §3

Each structure is given as a SMILES string.

As for `c1coc([C@H]2CCCN2)c1`, the inhibition constant Ki in assay [1] is 46.8 µM; in assay [2], 77.6 µM; in assay [3], 25.1 µM; in assay [4], 89.1 µM; in assay [5], 31.6 µM.

Turning to `CN1CCC[C@@H]1c1ccco1`, in assay [6], the pKb is <5. Besides, the Ki in assay [1] is 77.6 µM; in assay [2], 47.9 µM; in [3], 81.3 µM; in [4], 79.4 µM; in assay [5], 75.9 µM. The Intrinsic activity in [7] was determined as 0.47; in assay [8] it was 0.45; in assay [10], 0.31. Also, the values for the pD2 in assay [9] and in assay [11] were 7.38 and 5.65, respectively.

With `C[N+]1(C)CCC[C@@H]1c1ccco1.[I-]`, the pD2 in assay [6] is <5; in [9], 6.49; in assay [11] it was 5.37. Further, the inhibition constant Ki in [1] was 51.3 µM; in assay [2] it was 14.1 µM; in assay [3] it was 17.8 µM; in [4], 28.2 µM; in assay [5], 23.4 µM. Moreover, the Intrinsic activity amounted to 0.28 in assay [7], 0.4 in [8] and 0.25 in [10].

Regarding `c1coc([C@@H]2CCCN2)c1`, the inhibitory constant (Ki) in assay [1] was 63.1 µM; in assay [2], 107 µM; in assay [3], 43.7 µM; in [4] it was 102 µM; in assay [5] it was 47.9 µM.

Consider `C[N+]1(C)CCC[C@H]1c1ccco1.[I-]`, for which, in assay [6], the pKb is given as <5. In addition, the Ki is 30.9 µM in assay [1]; 7.41 µM in assay [2]; 21.4 µM in [3]; 21.4 µM in assay [4]; 20.9 µM in [5]. In addition, the results for the Intrinsic activity in assay [7], in [8] and in assay [10] were 0.21, 0.3 and 0.41, respectively. The pD2 was determined as 7.19 in assay [9] and 5.77 in assay [11].

As to `C[N+]1(C)CCCC1c1ccco1.[I-]` (racemic), the pD2 in assay [6] is on record as <5; in [9] it was 6.65; in [11] it was 5.65. Further, the inhibition constant (Ki) in [1] is 5.25 µM; in assay [2] it was 3.72 µM; in assay [3], 2.75 µM; in assay [4] it was 6.46 µM; in [5], 3.16 µM. In addition, the Intrinsic activity in assay [7] stood at 0.26; in assay [8], 0.38; in assay [10] it was 0.19.

As to `Cc1ccc(C2CCC[N+]2(C)C)o1.[I-]` (racemic), in [6], the negative-log Kb (pKb) was <5. Further, the inhibitory constant (Ki) was 7.41 µM in assay [1]; 1.91 µM in assay [2]; 6.92 µM in assay [3]; 4.37 µM in assay [4]; 4.68 µM in assay [5]. The Intrinsic activity turned out to be 0.33 in assay [8] and 0.28 in assay [10]. Further, the pD2 in [9] is given as 7.55; in [11], 7.25.

For the compound `Cc1ccc(C[N+](C)(C)C)o1`, the Ki in [1] was 7.94 µM; in assay [2] it was 0.955 µM; in assay [3], 6.17 µM; in assay [4], 6.31 µM; in assay [5], 6.92 µM.

As for `c1coc(C2CCCN2)c1` (racemic), the Ki was 178 µM in [1]; 29.5 µM in assay [2]; 11.5 µM in assay [3]; 87.1 µM in assay [4]; 16.6 µM in assay [5].

`Cc1ccc(C2CCCN2)o1` (racemic): in [6], the pKb was determined as 5.51. The inhibition constant (Ki) in assay [1] was 38 µM; in [2], 4.27 µM; in assay [3] it was 18.2 µM; in assay [4], 51.3 µM; in [5], 19.1 µM. The Intrinsic activity in assay [8] worked out at 1; in assay [10] it was 0.97. For the same compound, the pD2 was 6.66 in assay [9] and 5.57 in assay [11].

Take `C[N+](C)(C)CC#CCOC(=O)Nc1cccc(Cl)c1`: the Ki is 1.95 µM in assay [1]; 3.24 µM in assay [2]; 2.4 µM in assay [3]; 9.12 µM in assay [4]; 3.8 µM in assay [5]. In assay [7], the Intrinsic activity worked out at 1.

(Values after ChEMBL document CHEMBL1157506, “Synthesis and pharmacological characterization of chiral pyrrolidinylfuran derivatives: the discovery of new functionally selective muscarinic agonists” (J Med Chem, 2008).)
